Tests used:
Type in all cases: cell-based
[1] = test system: VCaP_NED; experiment: Western blotting of protein expression during NED; conditions: 10 μM, 48 hours
How it was run: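 Neuroendocrine-differentiated cells were treated for 48 h with DMSO, 10 μM GSK343 (an EZH2 inhibitor) or 10 μM test compound. Parental cells treated with DMSO served as the reference. Whole-cell lysates were extracted and analysed by western blotting. Data are from n=3 biological replicates, shown with SEM, and compared by two-tailed Student's t-test.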

[2] = test system: LNCaP_NED cells; experiment: Cell proliferation
How it was run: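 LNCaP cells were cultured in charcoal-stripped serum (androgen- and steroid-depleted) media to induce neuroendocrine differentiation (LNCaP_NED). NED cells were then exposed to the test compound and/or the AR antagonist enzalutamide for 4 days, and cell proliferation was measured. DMSO served as the negative control.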

[3] = test system: LNCaP cells; experiment: Cell proliferation

SMILES	CBX2 protein expression [1]	H3K27me3 levels (global) [1]	AR protein expression ([1]; compared to DMSO)	ENO2 and N-Myc protein expression ([1]; compared to DMSO)	cell proliferation with AR antagonist [2]	cell proliferation with AR antagonist [3]
CCCc1cc(C)[nH]c(=O)c1CNC(=O)c1cc(-c2ccnc(N3CCN(C)CC3)c2)cc2c1cnn2C(C)C [GSK343]	decrease in CBX2 expression	reduces H3K27me3 levels	increase AR	decrease ENO2 and N-Myc expression	–	–
CNC(=O)c1ccc(N2C(=S)N(c3ccc(C#N)c(C(F)(F)F)c3)C(=O)C2(C)C)cc1F [enzalutamide]	–	–	–	–	no further decrease in proliferation	highly decreased proliferation
